RGS4 act: potentiators or activators of RGS4; 310,000 compounds, 0.92% hits; B-score at 10 µM; HEK293 M3R/inducible RGS4, carbachol calcium flux Fluo4; stronger effect = lower value;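 active means B-score of the integrated calcium signal more than 4 SD below the library mean, with starting fluorescence not abnormally high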;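 further: negative B-score means reduced calcium response which marks RGS4 activation or potentiation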
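Material: Inducible-RGS4 HEK293 cells carrying M3 receptor; also added: carbachol at ECmax as muscarinic agonist stimulus; incubation: compound preincubation 20 min at room temperature before agonist; signal: Fluo4-AM (2 µM) calcium-flux fluorescence, kinetic read; measure: integrated calcium ratio converted to B score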
RGS4 inh: human RGS4 inhibition; HEK293 M3R/RGS4 inducible, Fluo-4 calcium flux; stronger effect = higher value; triggered by carbachol at its EC20; 310,000 compounds, 0.45% hits; P49798; B-score at 10 µM; AID 463165;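 active means B-score, a plate-corrected calcium signal, over three deviations above library mean, with baseline fluorescence within five deviations of library mean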;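 further: RGS4 expression induced by doxycycline in cells with stable M3 receptor; B-score is computed from the integrated fluorescence ratio over baseline after carbachol; higher B-score means a larger calcium signal and so more RGS4 inhibition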
Target sequence (P49798 whole entry, looked up): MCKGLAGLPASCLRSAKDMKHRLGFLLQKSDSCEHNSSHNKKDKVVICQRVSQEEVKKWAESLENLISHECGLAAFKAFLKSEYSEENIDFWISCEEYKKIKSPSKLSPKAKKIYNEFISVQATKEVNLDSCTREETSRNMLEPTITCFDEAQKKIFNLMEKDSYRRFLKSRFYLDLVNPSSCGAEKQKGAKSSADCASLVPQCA
MrgX1 antagonist: antagonists of human MrgX1 receptor. Q96LB2. MRGX1-HEK293 calcium flux, Fluo-4, BAM8-22 antagonism; stronger effect = lower value. B-score at 10 µM. 310,000 compounds, 1.3% hits;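 active means calcium-response B-score plate-corrected more than 3 library SD below zero, starting fluorescence within 5 deviations, no agonist response on first addition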;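 further: peak minus trough fluorescence over baseline after final BAM8-22 challenge near maximal dose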
Target sequence (Q96LB2 whole entry, looked up): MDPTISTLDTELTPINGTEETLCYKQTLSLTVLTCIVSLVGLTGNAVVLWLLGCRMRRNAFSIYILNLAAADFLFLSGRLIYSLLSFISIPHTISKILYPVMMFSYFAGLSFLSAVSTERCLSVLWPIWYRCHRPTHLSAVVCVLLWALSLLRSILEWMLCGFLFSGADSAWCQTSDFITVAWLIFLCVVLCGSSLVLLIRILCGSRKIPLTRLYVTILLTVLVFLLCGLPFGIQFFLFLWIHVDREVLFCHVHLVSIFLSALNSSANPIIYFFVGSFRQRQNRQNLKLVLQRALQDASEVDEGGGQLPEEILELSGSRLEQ
MrgX1 PAM: human MrgX1 positive allosteric modulation, primary screen; AID 588675; MrgX1-HEK293, Fluo-4 calcium flux, FDSS; stronger effect = higher value; 310,000 compounds, 0.63% hits; B-score at 10 µM; Q96LB2;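 active means plate-corrected calcium response at least 3 library SD above typical, normal starting fluorescence, not activating the receptor alone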;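 further: compound read alongside a low EC10 to EC30 dose of BAM8-22 agonist; peak minus trough fluorescence over baseline measured at the second addition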
MrgX1 agonist: activates human MrgX1 receptor signaling. Q96LB2. MrgX1-HEK293 cells, Fluo-4 calcium fluorescence, agonist mode; stronger effect = higher value. B-score at 10 µM. 310,000 compounds, 0.44% hits. AID 588627;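 active means calcium response B-score plate-corrected fluorescence ratio at least 3 library SD, with starting fluorescence B-score inside 5 SD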
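Assay system: MrgX1-expressing HEK293 cells / Amount: fifteen thousand cells per well / Doses: test compound in the initial addition of three / Timing: cells plated overnight, dye loaded 0.5 h 37 °C, 0.5 h room temperature / Technique: kinetic calcium dye fluorescence, Fluo-4 NW / Control set: positive and negative controls per plate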
MrgX1 PAM conf: confirmation of human MrgX1 receptor positive allosteric modulators. 1,200 compounds, 13% hits. MrgX1-HEK293, Fluo-4 calcium fluorescence, FDSS. activation (ratio percentage), % at 10 µM. shares compounds with MrgX1 PAM;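 active means ratio at least 3 SD above the weak peptide control, stable starting fluorescence, no direct agonism earlier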;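 further: compound followed by low BAM8-22 agonist challenge near EC20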
HEK293 Ca flux: activity in parental HEK293 cells lacking MrgX1; Fluo-4 calcium fluorescence, FDSS; shares compounds with MrgX1 antagonist; 4,000 compounds, 2% hits; fluorescence ratio F(max-min)/F0 at 10 µM;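 active means duplicate-averaged calcium fluorescence ratio at least three times the standard deviation of buffer wells, a nonspecific response in parental cells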
HEK293 Ca counter: activity in parental HEK293 cells without MrgX1. shares compounds with MrgX1 antagonist. parental HEK293 calcium flux, Fluo-4 fluorescence ratio; stronger effect = higher value. fluorescence ratio F(max-min)/F0 at 10 µM. 4,000 compounds, 0.4% hits;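 active means calcium fluorescence ratio, averaged over duplicates, at least 3 SD of the buffer-well ratio, meaning a nonspecific response in receptor-free cells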;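 further: untransfected parental HEK293 lacking MrgX1 used as counterscreen for MrgX1 allosteric activators; fluorescence change taken during the second addition on a kinetic imager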
HEK293 Ca cntr2: counter-screen for MrgX1 activators: effect in parental HEK293 cells; 4,000 compounds, 8.7% hits; shares compounds with MrgX1 antagonist; fluorescence ratio F(max-min)/F0 at 10 µM; Fluo-4 calcium fluorescence (FDSS); stronger effect = higher value;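 active means calcium fluorescence ratio at least three times the spread of buffer wells, meaning a non-specific response in parental cells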
Each line names hits and unclear results; the compound was inactive in the other large screens (follow-up assays come after a bar, where shown). In the library only some 3.5% were active in any assay of this set; here they are far more common.

COc1ccc(C(CC(=O)c2ccc(C)cc2)Nc2ccc([N+](=O)[O-])cc2)cc1 (stereo not given)	none
CSCCC(NC(=O)c1ccccc1Br)C(=O)NCC(c1ccco1)N1CCCCC1 (stereo not given)	none
COCc1ccc(CN2CCC(N3CCC(C(=O)N4CCCC4)CC3)CC2)o1	MrgX1 PAM 8.9 | MrgX1 PAM conf inactive | HEK293 Ca flux inactive | HEK293 Ca counter inactive | HEK293 Ca cntr2 inactive
Cc1nc2ccccc2cc1OCc1ccccc1	MrgX1 PAM 6.56 | MrgX1 PAM conf inactive | HEK293 Ca flux inactive | HEK293 Ca counter inactive | HEK293 Ca cntr2 inactive
CS(=O)(=O)Nc1ccc(C2=NN(C(=O)CCCC(=O)O)C(c3cccs3)C2)cc1 (stereo not given)	none
CCN(Cc1ccccc1)C(=O)CC(=O)N(CC)Cc1ccccc1	none
CN(Cc1c(F)cccc1Cl)C(=O)c1ccc(NS(=O)(=O)c2ccc3[nH]c(=O)[nH]c3c2)cc1	none
CC1CCCC(NC(=O)CN2C(=O)c3cccnc3Oc3ccc(Cl)cc32)C1C (stereo not given)	MrgX1 PAM 11 | MrgX1 PAM conf inactive | HEK293 Ca flux inactive | HEK293 Ca counter inactive | HEK293 Ca cntr2 78
CCc1ccc(/C=C2/C(=O)NC(=O)N2C(C)=O)cc1	none
O=C1CN(C(=O)CNC(=O)c2ccc(Cl)cc2Cl)CCN1	none
COc1ccc(CNS(=O)(=O)c2c(C(=O)N3CCCCCC3)c(C)n(C)c2C)cc1	none
CCN1C=C(Cc2ccccc2C)C2=C(C1)C(c1ccccc1C)C(C#N)=C(N)O2 (stereo not given)	MrgX1 PAM 18 | MrgX1 PAM conf inactive | HEK293 Ca flux inactive | HEK293 Ca counter inactive | HEK293 Ca cntr2 inactive
CC(=O)N1CCN(c2ccc(C(N)=O)cc2[N+](=O)[O-])CC1	none
CCOC(=O)Cc1csc(NC(=O)c2ccc(Br)cc2)n1	MrgX1 PAM 12 | MrgX1 PAM conf inactive | HEK293 Ca flux inactive | HEK293 Ca counter inactive | HEK293 Ca cntr2 inactive
S=c1nc[nH]c2c1sc1nc(N3CCOCC3)c3c(c12)CCCC3	MrgX1 PAM 7.37 | MrgX1 PAM conf inactive | HEK293 Ca flux inactive | HEK293 Ca counter inactive | HEK293 Ca cntr2 inactive
CC(=O)Nc1ccc(S(=O)(=O)Nc2nc3ccccc3nc2Nc2ccc3ccccc3c2)cc1	none
CC(C)CC(=O)/C(=C/c1ccc(N(C)C)cc1)n1cncn1	none
CCOc1ccc(-c2csc(NC(=O)CSC3=NC(=O)CN3C(C)=O)n2)c2ccccc12	none
COc1ccc(N2C(=O)C3CCCN3C2=O)cc1 (stereo not given)	MrgX1 PAM 10.4 | MrgX1 PAM conf inactive | HEK293 Ca flux inactive | HEK293 Ca counter inactive | HEK293 Ca cntr2 inactive
O=C(O)C1CC=CCC1C(=O)Nc1ccc(N2CCN(Cc3ccccc3)CC2)cc1 (stereo not given)	MrgX1 PAM 7.4 | MrgX1 PAM conf inactive | HEK293 Ca flux inactive | HEK293 Ca counter inactive | HEK293 Ca cntr2 inactive
Fc1ccc(-c2cc(C(F)(F)F)nc(-n3cccn3)n2)cc1	MrgX1 PAM 8.23 | MrgX1 PAM conf 31.8% | HEK293 Ca flux inactive | HEK293 Ca counter inactive | HEK293 Ca cntr2 inactive
CCN(CC(=O)Nc1c(F)cccc1F)C(=O)Cc1csc(-c2ccccc2)n1	MrgX1 PAM 7.5 | MrgX1 PAM conf inactive | HEK293 Ca flux inactive | HEK293 Ca counter inactive | HEK293 Ca cntr2 inactive
COc1cc2c(cc1OC)C1(Nc3c-2c(C)nn3-c2ccccc2)C(=O)Nc2ccccc21 (stereo not given)	MrgX1 PAM 6.7 (no result: RGS4 act, RGS4 inh) | MrgX1 PAM conf inactive | HEK293 Ca flux inactive | HEK293 Ca counter inactive | HEK293 Ca cntr2 inactive
O=C(Nc1ccc(F)cc1)C(=O)C1C(=O)Nc2ccccc21 (stereo not given)	MrgX1 PAM 6.6 | MrgX1 PAM conf inactive | HEK293 Ca flux inactive | HEK293 Ca counter inactive | HEK293 Ca cntr2 inactive
CCCCCCCCn1ccc(=N)cc1	none
